Here are results for seven compounds from ChEMBL document CHEMBL1123878, “Potential antitumor agents. 50. In vivo solid-tumor activity of derivatives of N-[2-(dimethylamino)ethyl]acridine-4-carboxamide” (J Med Chem, 1987).

The term pKa denotes the pH at which an ionisable group is half protonated. The term ILS denotes the gain in survival time of treated over control animals, in per cent. As usually defined, the IC50 is the concentration at which inhibition is half-maximal. High values mean lower potency, low ones higher potency.

Active and inactive are the calls of the source. The rule behind the calls is not given here.

Data set [1] in a line: Base strength is expressed as pKa, determined in water at 25 degrees Centigrade by spectrophotometric method. It is filed as physicochemical.
Data set [2] has as its system Lewis lung carcinoma cell line. Briefly: Percentage increase in life span of tumor bearing animals compared to non treated, tumor-bearing controls when treated at the optimal dose of 45 mg/kg/day intraperitoneally. Type of data set: functional. The conditions noted are these: Mus musculus, ip, route intraperitoneal.
The test system of a further data set is HCT-8. The data set is described as follows: Inhibition of human colon tumor (HCT-8) cell growth in culture. It is filed as functional, cell-based. The procedure, abridged: (§1)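 IC50 is the drug concentration, in nM, that inhibits growth of the cultured cell line by 50%.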
In data set [3] the test system is P388. The data set is described as follows: Percentage increase in life span of tumor bearing animals compared to non treated, tumor-bearing controls when treated at the optimal dose of 65 mg/kg/day intraperitoneally. It is filed as functional. The conditions noted are these: Mus musculus, P388, ip; route intraperitoneal.
A short description of data set [4]: Selectivity ratio of IC50 of HCT to IC50 of L1210 cell lines. It is filed as functional.
The next data set relates to L1210. The data set is described as follows: Inhibition murine leukemia L1210 cell growth in culture. It is filed as functional, cell-based. Particulars: Mus musculus. In outline: as §1
Data set [5] can be described thus: Lipophilicity index (Rm) (HPLC). Type of data set: physicochemical.
Data set [6] concerns P388. Briefly: Percentage increase in life span of compound-treated, tumor bearing animals compared to non treated, tumor-bearing controls when treated at the optimal dose of 150 mg/kg/day intraperitoneally. Type of data set: functional. The conditions noted are these: Mus musculus, P388, ip; route intraperitoneal.
The test system of data set [7] is Lewis lung carcinoma cell line. The data set is described as follows: Percentage increase in life span of tumor bearing animals compared to non treated, tumor-bearing controls when treated at the optimal dose of 150 mg/kg/day intraperitoneally. It is filed as functional. The conditions noted are these: Mus musculus, ip, route intraperitoneal.
In data set [8] the test system is Lewis lung carcinoma cell line. The data set is described as follows: Percentage increase in life span of tumor bearing animals compared to non treated, tumor-bearing controls when treated at the optimal dose of 150 mg/kg/day ip (LL). It is filed as functional. Particulars: Mus musculus.
For data set [9], the system named is P388. The data set is described as follows: Percentage increase in life span of tumor bearing animals compared to non treated, tumor-bearing controls when treated at the optimal dose of 100 mg/kg/day ip (P388). It is filed as functional. The conditions noted are these: Mus musculus, route intraperitoneal.
Data set [10] has as its system P388. The data set is described as follows: (§2) Percentage increase in life span of tumor bearing animals compared to non treated, tumor-bearing controls when treated at the optimal dose of 20 mg/kg/day intraperitoneally. The conditions noted are these: Mus musculus, P388, ip; route intraperitoneal. It is filed as functional.
Data set [11] relates to Lewis lung carcinoma cell line. The description is as §2. It is filed as functional. Particulars: Mus musculus, ip, route intraperitoneal.
The test system of data set [12] is P388. Briefly: Percentage increase in life span of tumor bearing animals compared to non treated, tumor-bearing controls when treated at the optimal dose of 13.3 mg/kg/day intraperitoneally. Type of data set: functional. The conditions noted are these: Mus musculus, P388, ip; route intraperitoneal.
The subject of data set [13] is Lewis lung carcinoma cell line. Briefly: Percentage increase in life span of tumor bearing animals compared to non treated, tumor-bearing controls when administered intraperitoneally; IA denotes inactive. Particulars: Mus musculus. Type of data set: functional. The procedure, abridged: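 Drug was given ip in 0.1 mL 30% v/v ethanol/water. For P388, 10^6 cells were inoculated ip and dosing was on days 1, 5 and 9, with >20% significant. For Lewis lung, 10^6 cells were inoculated iv and dosing was on days 5, 9 and 13, with >40% significant. The read-out is % lifespan increase over untreated controls.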

For data set [14], the system named is P388. The data set is described as follows: Percentage increase in life span of tumor bearing animals compared to non treated, tumor-bearing controls when treated at the optimal dose of 66 mg/kg/day intraperitoneally. It is filed as functional. The conditions noted are these: Mus musculus, P388, ip; route intraperitoneal.
For data set [15], the system named is P388. Briefly: Percentage increase in life span of tumor bearing animals compared to non treated, tumor-bearing controls when treated at the optimal dose of 225 mg/kg/day ip (P388). Particulars: Mus musculus, route intraperitoneal. Type of data set: functional.

Take `COc1cccc2cc3cccc(C(=O)NCCN(C)C)c3nc12.Cl`: the pKa in data set [1] came out at 3.87. Also, in data set [2], the ILS at 45 mg/kg/day was determined as 54%. The values for the IC50 in the data set on HCT-8 and with L1210 were 180 nM and 12 nM, respectively. The compound also had an ILS at 65 mg/kg/day in the data set on P388 [3] of 70%. Moreover, in [4], the Ratio was determined as 15. The Rm in data set [5] is -0.31.
For `Cc1cccc2nc3c(C(=O)NCCN(C)C)cccc3cc12.Cl.Cl.O.O`, the ILS at 150 mg/kg/day in the data set on P388 [6] was determined as 61%; in [7], 60%. The IC50 in the data set on HCT-8 worked out at 980 nM; in the data set on L1210 it was 140 nM. Moreover, the Ratio in [4] was 7. Further, the Rm in data set [5] was -0.12.
Turning to `CN(C)CCCCCCNC(=O)c1cccc2cc3ccccc3nc12.Cl`, the ILS entry in [8] was “inactive”. Further, in the data set on P388 [9], the ILS at 100 mg/kg/day turned out to be 32%. Besides, the results for the IC50 with HCT-8 and in the data set with L1210 were 1960 nM and 550 nM, respectively. In addition, in data set [4], the Ratio worked out at 3.6. In addition, the Rm in data set [5] amounted to 0.28.
With `CN(C)CCNC(=O)c1cccc2cc3cccc(Cl)c3nc12.Cl.Cl`, the ILS at 20 mg/kg/day was 91% in the data set with P388 [10] and 92% in data set [11]. The compound also came in with a half-maximal inhibitory concentration (IC50) in the data set with L1210 of 6.9 nM. Further, the Rm in data set [5] is listed as -0.21.
In the data set with P388 [12], `Cl.Cl.NCCNC(=O)c1cccc2cc3ccccc3nc12` returned an ILS at 13.3 mg/kg/day of 24%. Further, the ILS result in [13] was “inactive”. Moreover, the values for the IC50 with HCT-8 and with L1210 were 1600 nM and 275 nM, respectively. Also, the Ratio in data set [4] came out at 5.8. Besides, the Rm in [5] is recorded as -0.28.
The compound `CN(C)CCNC(=O)c1cccc2cc3ccccc3nc12.Cl.Cl` gave a pKa in data set [1] of 3.54. For the same compound, the ILS at 66 mg/kg/day with P388 [14] turned out to be 91%. In addition, the results for the IC50 in the data set with HCT-8 and in the data set on L1210 were 900 nM and 105 nM, respectively. In data set [4], the Ratio is 8.6. Also, in data set [5], the Rm is recorded as -0.2.
In turn, `CN(C)CCCCCNC(=O)c1cccc2cc3ccccc3nc12.Cl` showed an ILS at 150 mg/kg/day in [8] (route intraperitoneal) of 83%. Also, the IC50 came to 1800 nM in the data set on HCT-8 and 450 nM in the data set with L1210. The Ratio in [4] was 4. The compound further showed an ILS at 225 mg/kg/day with P388 [15] of 34%. The compound further gave a Rm in [5] of 0.12.
